Screening data (PubChem)
Arr AP2 block – inhibitors of human beta-arrestin and AP2 interaction | actives 0.31% (n = 340,000) | inhibition, % at 10 µM | FITC-arrestin peptide / GST-AP2 beads, flow cytometry; AP2 beta2 appendage carries R879A mutation;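 active = inhibition above a set limit, near 3 SD of compounds lacking own fluorescence, cut at about 54% in these data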;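 also: plate controls were DMSO wells for no effect and 5 µM unlabelled arrestin peptide for full effect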
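System: GST-AP2 R879A bound to glutathione beads, E. coli-expressed. Also added: 50 nM FITC-arrestin peptide. Schedule: compound with beads 12 min RT, then probe 1 h RT. Signal: bead flow cytometry, FITC channel. Read-out basis: percent response.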
GRIN3A LBD mod – modulates the human NR3A ligand-binding domain; NR3A LBD differential scanning fluorimetry, Tm shift; 0% = protein alone, 100% = glycine-bound protein; Tm shift relative to glycine control, % at 25 µM; actives 2.5% (n = 340,000); AID 1259313;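 active = melting temperature shift of at least 10% of the positive control shift, at one fixed dose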
FAS TE block – blocks the thioesterase domain of human fatty acid synthase. P49327. recombinant FAS-TE, OMFH fluorogenic substrate, fluorescence endpoint. inhibition, % at 15 µM. actives 0.67% (n = 360,000). AID 602261;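 active = compounds whose normalised, plate-corrected inhibition of enzyme fluorescence in the single-dose primary screen is 50% or more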;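 also: 0% = DMSO with enzyme and 100% = substrate without enzyme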
Cardio protect – myocardial damage modulation in H9c2 cells; H9c2 cardiomyocytes, H2O2 injury protection, ATPLite, 2 h; protection from H2O2 cell death, % at 20 µM; actives 0.63% (n = 360,000);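 active = compounds giving at least 50% protection of heart cells from peroxide-induced death in the single-dose screen, raw or plate-pattern-corrected value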;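 also: 0% = DMSO wells with peroxide and 100% = DMSO wells without peroxide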
hiPSC survival – increases survival of single human iPS cells | hiPSC single-cell survival, ATPlite luminescence; 100% = ROCK inhibitor wells, 0% = DMSO | actives 0.044% (n = 360,000) | survival enhancement, % at 20 µM | AID 602274; in the data active = survival enhancement above about 18%;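 also: cells exposed to compounds for 16 hours before the ATP read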
SENP1 inh – inhibitors of human SENP1 SUMO protease catalytic domain; Q9P0U3; recombinant SENP1 catalytic domain, CyPet-SUMO1-YPet FRET cleavage; inhibition, % at 10 µM; actives 0.21% (n = 360,000);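 active = inhibition at least 30% at 10 µM, raw YFP signal under a set limit, fluorescence ratio 0.5 to 1.5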;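 also: 0% = enzyme with DMSO and 100% = no enzyme wells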
Target sequence (Q9P0U3 419-644 limits assumed): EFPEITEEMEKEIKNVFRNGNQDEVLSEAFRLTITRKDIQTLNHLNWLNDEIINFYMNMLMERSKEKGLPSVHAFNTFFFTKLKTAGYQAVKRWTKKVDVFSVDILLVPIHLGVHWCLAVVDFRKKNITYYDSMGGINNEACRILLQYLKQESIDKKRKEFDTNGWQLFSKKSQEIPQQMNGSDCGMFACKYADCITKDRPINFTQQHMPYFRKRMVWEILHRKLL
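material = recombinant human SENP1 catalytic domain, His6-tagged | quantity = 20 pM enzyme | reagent = 25 nM SUMO1 FRET substrate | compound dosing = 10 µM single point, 0.5% DMSO | timing = 50 min enzyme reaction, room temperature, light-protected | detection = FRET, CFP and YFP emission | control set = no-enzyme low, enzyme-DMSO high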
Starred values were filed as active, the others as inactive; · = not tested or not shown. The list is not random: actives were taken first. Their share in the collection is about 4%.

SMILES | Arr AP2 block | GRIN3A LBD mod | FAS TE block | Cardio protect | hiPSC survival | SENP1 inh
Cc1ccc(/C=C2/C(=O)c3ccc(C(=O)O)cc3C2=O)o1 | 3 | 2 | -7 | 14 | 2 | 26
CC(=O)c1c(O)c(C)c(O)c2c1OC1=CC(=O)/C(=C(/C)N)C(=O)C12C (stereo not drawn) | · | · | 15 | -11 | 0 | 2
O=C(NNC(=S)Nc1ccc(Cl)cc1Cl)c1ccc(N2CCOCC2)c([N+](=O)[O-])c1 | -7 | 24* | 15 | -16 | -1 | 1
CCOC(=O)C(C)N1c2cccc3cccc(c23)S1(=O)=O (stereo not drawn) | · | · | -1 | 4 | -5 | -2
CCCCNC(=O)C(NC(=O)c1cnc(C)cn1)C(=O)c1ccccc1 (stereo not drawn) | · | · | · | · | · | 3
O=C(CSCc1ccc(Cl)cc1)Nc1cccc(C(=O)Nc2ccccc2C(=O)O)c1 | 7 | 10* | -6 | 4 | 2 | 4
Cc1c(C(=O)NCc2cccc(C(F)(F)F)c2)sc(=O)n1Cc1ccccc1F | · | · | 24 | 0 | 5 | 4
COc1cc(C(=O)N(C)C2CCCCC2)cc(OC)c1OC | · | · | -3 | 4 | -3 | 1
Cn1c(=O)n(C)c2cc(/C=N/NC(=O)c3ccc(Cl)cc3)ccc21 | 4 | -1 | -8 | 12 | 0 | 0
O=C(Nc1ccc(S(=O)(=O)N2CCCCC2)cc1)c1ccncc1 | 0 | 2 | -16 | -10 | 6 | 0
N/C(=N\OC(=O)c1cccc2ccccc12)c1ccc(Br)cc1 | 1 | 26* | 10 | -4 | -1 | 2
Fc1ccc(-c2cc(C(F)(F)C(F)F)[nH]n2)cc1 | -6 | 10* | 7 | -9 | 0 | 0
Cc1ccc(N(CC(=O)Nc2cc(C)cc(C)c2)S(=O)(=O)c2c(C)noc2C)cc1 | 10 | 0 | 24 | -12 | 2 | 2
CC1CCCN(C(=O)c2cccc(S(=O)(=O)NCc3ccccc3)c2)C1 (stereo not drawn) | · | · | -4 | 1 | 0 | 1
COC(=O)c1cc(OC)c(OC)cc1NC(=O)c1ccc(OC)c(OC)c1 | 5 | 1 | 3 | 52* | 6 | 1
N#Cc1ccc(S(=O)(=O)N2CCCCC2c2cc(C(=O)Nc3cccc4c3CCCC4)no2)cc1 (stereo not drawn) | · | · | 27 | 1 | 0 | 2
CCCOc1ccc2[nH]c(C(=O)N/N=C/c3cc(OC)c(OC)c(OC)c3)cc2c1 | -12 | 6 | 4 | 59* | 1 | 0
O=C(Nc1cc(S(=O)(=O)Nc2ccc(Cl)cc2)ccc1N1CCCCC1)c1ccc(F)cc1 | 0 | 25* | 33 | -16 | 1 | -4
COc1cc2c(cc1NC(=O)C(C)OC(=O)c1ccc(S(=O)(=O)Nc3ccccc3Cl)cc1)oc1ccccc12 (stereo not drawn) | 0 | 10* | 34 | -14 | -1 | 0
O=C(N/N=C\c1cn(-c2ccccc2)nc1-c1ccccc1)c1ccc2c(c1)OCO2 | -7 | 3 | 24 | 52* | 0 | 2
CCC(=O)Nc1c(C)cc(C)cc1Cl | 2 | 3 | -4 | -1 | 0 | 2
Cc1nc2ccc(NC(=O)c3ccco3)cc2s1 | 0 | 16* | -1 | -10 | -2 | -2
CCOc1ccc2nc(NC(=S)N(C)C)sc2c1 | -18 | 30* | 8 | -4 | -3 | 0
C=CC1CN2CCC1CC2C(O)c1ccnc2ccc(OC)cc12 (stereo not drawn) | -2 | -5 | -13 | -3 | -2 | 1
CS(=O)(=O)c1nsc2nc(=O)c(/C=C3\C=Nc4ccccc43)c(N)n12 | -14 | 39* | -3 | 2 | -2 | -91
SMILES | Arr AP2 block | GRIN3A LBD mod | FAS TE block | Cardio protect | hiPSC survival | SENP1 inh
C/C(=N\Nc1nnc2c3ccccc3n(C)c2n1)c1ccc(C)o1 | -7 | -4 | -7 | 70* | 0 | 2
O=C(O)c1ccccc1C(=O)Nc1nccs1 | 5 | 1 | -5 | 2 | 0 | 0
NC(c1csc(Nc2ccc(C(=O)NCCCO)cn2)n1)c1ccccc1Cl (stereo not drawn) | · | · | -6 | 4 | 6 | -2
COCc1ccc(CN2CCC(C(=O)Nc3cccc(-c4cscn4)c3)CC2)o1 | -4 | -4 | -7 | 2 | 0 | 0
O=C(COc1ccc(Cl)cc1)NCc1n[nH]c(=O)c2ccccc12 | 3 | 6 | -9 | 81* | 0 | 2
c1ccc2c(-c3nn[nH]n3)cccc2c1 | 3 | 12* | -9 | 12 | -2 | 0
COCCn1c(SCC(=O)NCc2ccco2)nnc1C(C)C | -6 | -1 | -4 | 0 | -1 | -1
COc1ccccc1C(=O)Nc1ccc(S(=O)(=O)Nc2cc(C)nc(C)n2)cc1 | -12 | 16* | -4 | -4 | 1 | 0
COc1cc2c(cc1OC)C(=NO)CCCC2 | · | · | -10 | 6 | -2 | 4
NC(=O)Nc1ccc(C(=O)OCC(=O)Nc2sccc2C(N)=O)cc1 | 38 | 32* | 2 | 31 | 0 | -4
COC(=O)c1cccc(N2C(=O)C[C@](Sc3ccc(C)cc3)(C(=O)OC)[C@H]2c2ccccc2)c1 | · | · | 27 | · | -2 | 0
COc1cc(NC(=O)c2cnc(N)s2)cc(C(=O)Nc2cccc(C(F)(F)F)c2)c1 | · | 37* | 22 | 34 | -1 | -2
N#C/C(=C(/O)COC(=O)CSc1ccc2ccccc2c1)c1nc2ccccc2[nH]1 | 1 | 20* | 3 | -12 | 0 | -60
CCCNC(=O)C1(C)CCN(C(=O)c2cccc(Cl)c2)C1 (stereo not drawn) | · | · | -6 | 5 | -3 | 0
COc1ccccc1Nc1nc(-c2cccc([N+](=O)[O-])c2)nc2ccccc12 | 10 | -3 | 17 | -1 | -2 | 5
Nc1cc(Cl)nc(N/N=C/c2c(O)ccc3ccccc23)n1 | 28 | 28* | 6 | 46 | -2 | 48*
O=C(CCCN1C(=O)/C(=C/c2cccs2)SC1=S)NNC(=O)c1ccccc1O | 34 | 12* | 7 | 60* | 2 | 3
C[C@@]12C(=O)N(Cc3ccccc3)CC(=O)N1[C@H]1c3cc(Cl)ccc3OC[C@@H]1[C@@H]2c1ccccc1 | -1 | -3 | 26 | 1 | 2 | -1
COc1ccc(S(=O)(=O)N(CCC(=O)O)Cc2ccccc2)cc1 | 16 | 0 | -6 | -4 | 0 | 0
CC(=O)Nc1ccc(S(=O)(=O)NC2CC(=O)N(c3ccc4c(c3)OCCO4)C2)cc1 (stereo not drawn) | 34 | 17* | -2 | 8 | 0 | 0
CC/C(=N\NC(=O)c1nnn(-c2nonc2N)c1CN(C)c1ccccc1)c1ccccc1 | 2 | 242* | 14 | 1 | 0 | 3
Cc1ccc(NC(=O)/C(C#N)=N/Nc2ccc(C(=O)O)cc2)c(C)c1 | 8 | 2 | 2 | 0 | -1 | 3
COc1ccc(-c2cc(C(=O)NNC(=O)c3csc(N4CCOCC4)n3)c3ccccc3n2)cc1 | 23 | -2 | 8 | 52* | -1 | 4
Cc1ccc(C(=O)CSc2nc3ccccc3o2)cc1 | 22 | 17* | 17 | -10 | 1 | 4
